Sampled rows, rich in hits. Any-hit rate of the full collection: about 1.6%.
MsrA act = bovine methionine sulfoxide reductase A activation | purified bovine MsrA, absorbance read-out | actives 0.3% (n = 360,000) | activation, % at 10.6 µM | AID 602163; in the data active means activation above about 7.5%;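 further: 0% = vehicle and 100% = reference activator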
p-CIP stab down = p/CIP protein destabilization; Q05BA5; F442A p/CIP-EGFP cells, EGFP fluorescence, 16 h; decrease of EGFP signal, % at 10 µM; actives 0.01% (n = 290,000); AID 1984;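 active means EGFP signal decrease of at least 30% at 10 µM or well 3 SD below plate mean, unless failing retest; inactive means the rest, including hits failing retest or dose response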
Target sequence (Q05BA5 1-1403): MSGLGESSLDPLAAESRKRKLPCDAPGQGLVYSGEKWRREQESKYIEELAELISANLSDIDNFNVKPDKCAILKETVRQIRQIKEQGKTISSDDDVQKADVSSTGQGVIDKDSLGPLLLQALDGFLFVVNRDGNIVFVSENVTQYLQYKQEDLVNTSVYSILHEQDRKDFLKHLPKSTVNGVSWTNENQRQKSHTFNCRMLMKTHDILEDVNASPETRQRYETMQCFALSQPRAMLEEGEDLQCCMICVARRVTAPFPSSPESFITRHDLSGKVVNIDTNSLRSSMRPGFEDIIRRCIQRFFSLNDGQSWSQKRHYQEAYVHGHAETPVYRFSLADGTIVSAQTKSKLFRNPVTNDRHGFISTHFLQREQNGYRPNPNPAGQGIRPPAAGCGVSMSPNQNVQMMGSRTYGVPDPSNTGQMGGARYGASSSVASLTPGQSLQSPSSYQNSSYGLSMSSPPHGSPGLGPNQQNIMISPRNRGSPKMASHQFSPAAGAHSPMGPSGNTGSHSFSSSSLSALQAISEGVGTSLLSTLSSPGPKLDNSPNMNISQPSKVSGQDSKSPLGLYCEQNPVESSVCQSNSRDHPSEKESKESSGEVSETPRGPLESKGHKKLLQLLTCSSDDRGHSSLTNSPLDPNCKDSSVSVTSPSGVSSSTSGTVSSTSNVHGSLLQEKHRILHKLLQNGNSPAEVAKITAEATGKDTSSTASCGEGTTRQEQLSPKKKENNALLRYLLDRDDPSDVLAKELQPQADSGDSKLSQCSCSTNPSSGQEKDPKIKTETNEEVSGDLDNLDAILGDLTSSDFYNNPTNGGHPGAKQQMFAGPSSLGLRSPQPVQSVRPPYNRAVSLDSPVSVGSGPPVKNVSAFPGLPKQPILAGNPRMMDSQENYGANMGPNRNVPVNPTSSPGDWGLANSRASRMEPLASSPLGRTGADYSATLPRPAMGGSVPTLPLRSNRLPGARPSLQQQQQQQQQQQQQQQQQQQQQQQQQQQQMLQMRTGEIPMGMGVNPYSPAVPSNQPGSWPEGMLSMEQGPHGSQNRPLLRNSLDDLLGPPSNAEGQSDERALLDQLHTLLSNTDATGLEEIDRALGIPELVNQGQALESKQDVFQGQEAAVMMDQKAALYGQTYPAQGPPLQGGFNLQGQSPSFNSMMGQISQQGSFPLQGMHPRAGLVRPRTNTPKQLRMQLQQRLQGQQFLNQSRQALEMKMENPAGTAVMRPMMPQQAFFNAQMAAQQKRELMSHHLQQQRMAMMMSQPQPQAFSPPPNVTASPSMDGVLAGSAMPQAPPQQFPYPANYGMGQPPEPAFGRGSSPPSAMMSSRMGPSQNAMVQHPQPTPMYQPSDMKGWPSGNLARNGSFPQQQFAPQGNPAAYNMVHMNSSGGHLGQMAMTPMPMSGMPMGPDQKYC
SKN-1 block = inhibitors of C. elegans SKN-1; C. elegans VP596 Pgst-4::GFP/RFP ratio, acrylamide-induced, 24 h; inhibition, % at 21.8 µM; actives 0.49% (n = 360,000); AID 624304;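 active means interference check ratio from 0.5 to 1.5 plus GFP to RFP signal ratio inhibition reaching or exceeding a fixed threshold, cut at about 30% in these data, passing the limit was not always enough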
MT1-MMP act inh = blocks activation of human MT1-MMP | P50281 | HT1080 RFP-PRO-GFP cells, GFP/RFP ratio fluorescence, overnight; percent of plate control window, DMSO zero | GFP/RFP ratio change, % at 20 µM | actives 0.061% (n = 360,000) | AID 651647;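 active means GFP/RFP ratio change of at least 30% with cell ATP level not reduced by more than half and red fluorescence within 50% of control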
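Test system: HT1080 cells expressing an RFP-PRO-GFP fluorescent reporter construct / Compound dosing: single-point 20 µM compound, 1% DMSO / Schedule: cells overnight before dosing, compound overnight, 37 °C, 5% CO2 / Evaluation: GFP/RFP fluorescence ratio / Control set: DMSO and RFP-L50D-GFP cell wells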
MsrA inhibitor = inhibits bovine methionine sulfoxide reductase A; inhibition, % at 15.5 µM; actives 0.75% (n = 360,000); purified bovine MsrA, absorbance read-out;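 further: 0% = vehicle wells with enzyme and 100% = reference inhibitor wells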
MT1-MMP act val = blocks activation of human MT1-MMP in validation testing; shares compounds with MT1-MMP act inh; HT1080 RFP-PRO-GFP cells, GFP and RFP fluorescence ratio, overnight; inhibition, % at 20 µM; actives 10% (n = 200);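 active means inhibition of at least 50% in the primary cell screen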
MsrA conf = confirmation of bovine MsrA inhibitors; inhibition, % at 15.5 µM; purified bovine MsrA, absorbance read-out; actives 41% (n = 2,300); shares compounds with MsrA inhibitor;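 further: coupled to thioredoxin reductase with NADPH and selenocystamine and DMSO as substrate; 0% = vehicle only and 100% = full effect of reference inhibitor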
* hit, by the source's call. Unless noted, no stated cut-off is given here; in the data, active means inhibition above about 4.5%; inactive means the rest.

`CCCCn1c(O)c(/C=N/NC(=O)c2ccncc2)c(=O)[nH]c1=S` gave MsrA act -7.6, p-CIP stab down 4.2, SKN-1 block 16.2, MT1-MMP act inh -2.2 and MsrA inhibitor 1.3.
`OCCNc1c2c(nc3ccccc13)CCCC2` gave MsrA act -2.9, p-CIP stab down -7.9, SKN-1 block 12.5, MT1-MMP act inh -6.5 and MsrA inhibitor 2.7.
`N#CCCn1cc(C(=O)Nc2ccccc2Br)c(-c2ccc([N+](=O)[O-])cc2)n1` gave MsrA act 2.9, p-CIP stab down 3.4, SKN-1 block 7.9, MT1-MMP act inh -13.7, MsrA inhibitor 46.6* and MsrA conf 0.5.
Screening O=C(O)CCn1cc(C=C2C(=O)NC(=O)NC2=O)c(-c2cc3ccccc3oc2=O)n1 returned MsrA act -0.9, p-CIP stab down -23.2, SKN-1 block 19.5, MT1-MMP act inh -4.1 and MsrA inhibitor 1.9.
`O=S(=O)(c1ccc(Cl)cc1)N1Cc2ccc(Br)cc2-n2nncc2C1` gave MsrA inhibitor 0.7.
For CCn1c(O)c(C=Nc2ccc(S(N)(=O)=O)cc2)c(=O)[nH]c1=S the results were MsrA act -4.7, p-CIP stab down -21.4, SKN-1 block 38.3*, MT1-MMP act inh 18.8 and MsrA inhibitor 0.2.
Screening Cc1ccc(OC(=O)N(C)C[C@H]2OCc3cnnn3CCCC(=O)N([C@H](C)CO)C[C@@H]2C)cc1 returned MsrA act -3.0, SKN-1 block -4.6, MT1-MMP act inh 1.3 and MsrA inhibitor 0.0.
CCOC(=O)c1c(C=O)c2ccccc2n1Cc1ccccc1 was read as MsrA act -2.0, p-CIP stab down -2.3, SKN-1 block 1.3, MT1-MMP act inh -4.0, MsrA inhibitor 4.9* and MsrA conf 5.0*.
`COc1cc(N2CCOCC2)ccc1/C=C1\C(=O)NC(=O)N(Cc2ccc3c(c2)OCO3)C1=O` gave MsrA act -4.8, p-CIP stab down 5.4, SKN-1 block 41.0*, MT1-MMP act inh -22.4, MsrA inhibitor 6.2* and MsrA conf 1.6.
`CC1(C)CC2CCC(O)C2C(CCO)N1` (stereo not given) gave MsrA act -2.6, SKN-1 block 1.5, MT1-MMP act inh 2.6 and MsrA inhibitor 1.8.
`COc1cc2c(cc1O)CC1c3c(cc(O)c(OC)c3-2)CCN1C` (stereo not given) gave MsrA act -0.7, p-CIP stab down -11.1, SKN-1 block 6.4, MT1-MMP act inh -2.1, MsrA inhibitor 9.7* and MsrA conf 9.5*.
Screening Fc1ccc2nc(-c3ccc(CN4CCC(n5nnc6ccccc65)CC4)cc3)c(-c3ccccc3)nc2c1 returned MsrA inhibitor 1.7.
For CCCCn1c(O)c(/C=N/N2CCCCC2c2cccnc2)c(=O)[nH]c1=S (stereo not given) the results were MsrA act -3.5, p-CIP stab down -18.9, SKN-1 block 22.9, MT1-MMP act inh -2.5 and MsrA inhibitor 1.1.
`CCCC(=O)Nc1ccc(N2CCN(CC)CC2)c(Cl)c1` gave MsrA act -0.6, p-CIP stab down -12.5, SKN-1 block 27.1, MT1-MMP act inh 0.0 and MsrA inhibitor 0.5.
Screening C/C(=N\NC(=O)c1ccccc1Cl)c1c(O)n(C2CCCCC2)c(=O)[nH]c1=O returned MsrA act -6.2, p-CIP stab down 2.7, SKN-1 block 9.8, MT1-MMP act inh 0.8 and MsrA inhibitor 3.7.
`Cn1c(O)c(C=Nc2ccccc2)c(=O)n(C)c1=O` gave MsrA act -6.2, p-CIP stab down -13.7, SKN-1 block 4.9, MT1-MMP act inh -2.0, MsrA inhibitor 5.1* and MsrA conf 4.8*.
For N#CCCC#N the results were MsrA inhibitor 0.2.
Screening Cc1cccc(-n2c(O)c(C=NCCN3CCNCC3)c(=O)[nH]c2=S)c1 returned MsrA act -2.8, p-CIP stab down 0.1, SKN-1 block 4.2, MT1-MMP act inh 0.2 and MsrA inhibitor 2.4.
For CC(=O)c1ccc2c(c1)C1C(Cl)C(Sc3ccccc3[N+](=O)[O-])CC1C(c1ccccc1[N+](=O)[O-])N2 (stereo not given) the results were MsrA act -2.5, p-CIP stab down -13.9, SKN-1 block 42.4*, MT1-MMP act inh -12.1, MsrA inhibitor 5.5* and MsrA conf 1.8.
Cc1ccc(C)c(Cn2c(C(=O)O)c(C=O)c3ccccc32)c1 was read as MsrA act -5.4, p-CIP stab down -9.4, SKN-1 block -0.3, MT1-MMP act inh -116.7 and MsrA inhibitor 0.2.
CC(C)S(=O)(=O)N1Cc2ccc(Br)cc2-n2nncc2C1 was read as MsrA inhibitor 0.8.
For C=CCn1c(O)c(/C=N/N2CCCCC2c2cccnc2)c(=O)[nH]c1=S (stereo not given) the results were MsrA act -4.6, p-CIP stab down 8.5, SKN-1 block 13.5, MT1-MMP act inh 0.5, MsrA inhibitor 5.8* and MsrA conf 4.2.
COc1cc(N2CCOCC2)ccc1/C=C1\C(=O)NC(=O)N(Cc2cccs2)C1=O was read as MsrA act -4.4, p-CIP stab down -6.4, SKN-1 block 27.5, MT1-MMP act inh 12.2, MsrA inhibitor 6.4* and MsrA conf 2.7.
For C/C(=N\NC(=O)c1ccccc1O)c1c(O)n(C2CCCCC2)c(=O)[nH]c1=O the results were MsrA act -5.1, p-CIP stab down -8.4, SKN-1 block 6.6, MT1-MMP act inh -1.6, MsrA inhibitor 5.0* and MsrA conf 6.7*.
`CNC(=S)N1CCN(CCN=Cc2c(O)n(-c3ccc(C)cc3)c(=S)[nH]c2=O)CC1` gave MsrA act -5.8, p-CIP stab down 4.2, SKN-1 block -10.1, MT1-MMP act inh -1.9, MsrA inhibitor 4.7* and MsrA conf 2.7.
`CCCC(=O)NC1=C(N2CC2)C(=O)C(NC(=O)CCC)=C(N2CC2)C1=O` gave MsrA act -2.5, SKN-1 block 1.2, MT1-MMP act inh 7.6, MsrA inhibitor 4.7* and MsrA conf 0.8.
For CCC(C)N1C(=O)/C(=C\c2cc3c4c(c2)CCCN4CCC3)C(=O)NC1=S (stereo not given) the results were MsrA act -2.4, p-CIP stab down -6.3, SKN-1 block 31.2, MT1-MMP act inh -9.0 and MsrA inhibitor 2.3.

Source: PubChem
